Experimental data reported in ChEMBL document CHEMBL3351385, “Synthesis and preliminary mechanistic evaluation of 5-(p-tolyl)-1-(quinolin-2-yl)pyrazole-3-carboxylic acid amides with potent antiproliferative activity on human cancer cell lines” (Eur J Med Chem, 2014).

How the values were obtained:
[1] = biological target: Mitogen-activated protein kinase 1 (Homo sapiens) (UniProt P28482); assay: Inhibition of ERK2 (unknown origin) assessed as remaining enzyme activity at 10 uM by radioactive [33P]-ATP filter binding assay
Summary of the method: (§1)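 A single 10 µM concentration was tested across a 140-kinase panel. Activity was measured by a radioactive 33P-ATP filter-binding assay run at the International Center for Kinase Profiling, University of Dundee.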

[2] = biological target: MAP/microtubule affinity-regulating kinase 3 (Homo sapiens) (UniProt P27448); assay: Inhibition of MARK3 (unknown origin) assessed as remaining enzyme activity at 10 uM by radioactive [33P]-ATP filter binding assay
[3] = biological target: Serine/threonine-protein kinase ULK1 (Homo sapiens) (UniProt O75385); assay: Inhibition of ULK1 (unknown origin) assessed as remaining enzyme activity at 10 uM by radioactive [33P]-ATP filter binding assay
[4] = biological target: Homeodomain-interacting protein kinase 3 (Homo sapiens) (UniProt Q9H422); assay: Inhibition of HIPK3 (unknown origin) assessed as remaining enzyme activity at 10 uM by radioactive [33P]-ATP filter binding assay
[5] = biological target: Mitogen-activated protein kinase 13 (Homo sapiens) (UniProt O15264); assay: Inhibition of p38delta (unknown origin) assessed as remaining enzyme activity at 10 uM by radioactive [33P]-ATP filter binding assay
[6] = biological target: Rho-associated protein kinase 2 (Homo sapiens) (UniProt O75116); assay: Inhibition of ROCK2 (unknown origin) assessed as remaining enzyme activity at 10 uM by radioactive [33P]-ATP filter binding assay
[7] = biological target: Mitogen-activated protein kinase 10 (Homo sapiens) (UniProt P53779); assay: Inhibition of JNK3 (unknown origin) assessed as remaining enzyme activity at 10 uM by radioactive [33P]-ATP filter binding assay
[8] = biological target: High affinity nerve growth factor receptor (Homo sapiens) (UniProt P04629); assay: Inhibition of TrkA (unknown origin) assessed as remaining enzyme activity at 10 uM by radioactive [33P]-ATP filter binding assay
[9] = biological target: Ribosomal protein S6 kinase alpha-5 (Homo sapiens) (UniProt O75582); assay: Inhibition of MSK1 (unknown origin) assessed as remaining enzyme activity at 10 uM by radioactive [33P]-ATP filter binding assay
[10] = biological target: Tyrosine-protein kinase CSK (Homo sapiens) (UniProt P41240); assay: Inhibition of CSK (unknown origin) assessed as remaining enzyme activity at 10 uM by radioactive [33P]-ATP filter binding assay; summary of the method: as §1
[11] = biological target: Serine/threonine-protein kinase STK11 (Homo sapiens) (UniProt Q15831); assay: Inhibition of LKB1 (unknown origin) assessed as remaining enzyme activity at 10 uM by radioactive [33P]-ATP filter binding assay
[12] = biological target: MAP kinase-interacting serine/threonine-protein kinase 1 (Homo sapiens) (UniProt Q9BUB5); assay: Inhibition of MNK1 (unknown origin) assessed as remaining enzyme activity at 10 uM by radioactive [33P]-ATP filter binding assay
[13] = biological target: Discoidin domain-containing receptor 2 (Homo sapiens) (UniProt Q16832); assay: Inhibition of DDR2 (unknown origin) assessed as remaining enzyme activity at 10 uM by radioactive [33P]-ATP filter binding assay; summary of the method: as §1
[14] = biological target: Serine/threonine-protein kinase MARK2 (Homo sapiens) (UniProt Q7KZI7); assay: Inhibition of MARK2 (unknown origin) assessed as remaining enzyme activity at 10 uM by radioactive [33P]-ATP filter binding assay
[15] = biological target: Serine/threonine-protein kinase PAK 5 (Homo sapiens) (UniProt Q9P286); assay: Inhibition of PAK5 (unknown origin) assessed as remaining enzyme activity at 10 uM by radioactive [33P]-ATP filter binding assay
[16] = biological target: Serine/threonine-protein kinase PAK 2 (Homo sapiens) (UniProt Q13177); assay: Inhibition of PAK2 (unknown origin) assessed as remaining enzyme activity at 10 uM by radioactive [33P]-ATP filter binding assay
[17] = biological target: Inhibitor of nuclear factor kappa-B kinase subunit beta (Homo sapiens) (UniProt O14920); assay: Inhibition of IKKbeta (unknown origin) assessed as remaining enzyme activity at 10 uM by radioactive [33P]-ATP filter binding assay
[18] = biological target: Mitogen-activated protein kinase kinase kinase 1 (Homo sapiens) (UniProt Q13233); assay: Inhibition of MEKK1 (unknown origin) assessed as remaining enzyme activity at 10 uM by radioactive [33P]-ATP filter binding assay
[19] = biological target: Serine/threonine-protein kinase BRSK1 (Homo sapiens) (UniProt Q8TDC3); assay: Inhibition of BRSK1 (unknown origin) assessed as remaining enzyme activity at 10 uM by radioactive [33P]-ATP filter binding assay; summary of the method: as §1
[20] = biological target: Myosin light chain kinase, smooth muscle (Homo sapiens) (UniProt Q15746); assay: Inhibition of smMLCK (unknown origin) assessed as remaining enzyme activity at 10 uM by radioactive [33P]-ATP filter binding assay
[21] = biological target: Dual specificity mitogen-activated protein kinase kinase 6 (Homo sapiens) (UniProt P52564); assay: Inhibition of MKK6 (unknown origin) assessed as remaining enzyme activity at 10 uM by radioactive [33P]-ATP filter binding assay
[22] = biological target: Mitogen-activated protein kinase kinase kinase kinase 2 (Homo sapiens) (UniProt Q12851); assay: Inhibition of GCK (unknown origin) assessed as remaining enzyme activity at 10 uM by radioactive [33P]-ATP filter binding assay
[23] = biological target: Serine/threonine-protein kinase 26 (Homo sapiens) (UniProt Q9P289); assay: Inhibition of MST4 (unknown origin) assessed as remaining enzyme activity at 10 uM by radioactive [33P]-ATP filter binding assay
[24] = biological target: Ribosomal protein S6 kinase alpha-1 (Homo sapiens) (UniProt Q15418); assay: Inhibition of RSK1 (unknown origin) assessed as remaining enzyme activity at 10 uM by radioactive [33P]-ATP filter binding assay
[25] = biological target: Fibroblast growth factor receptor 1 (Homo sapiens) (UniProt P11362); assay: Inhibition of FGFR1 (unknown origin) assessed as remaining enzyme activity at 10 uM by radioactive [33P]-ATP filter binding assay; summary of the method: as §1
[26] = biological target: Tyrosine-protein kinase ABL1 (Homo sapiens) (UniProt P00519); assay: Inhibition of ABL (unknown origin) assessed as remaining enzyme activity at 10 uM by radioactive [33P]-ATP filter binding assay; summary of the method: as §1
[27] = biological target: Dual specificity mitogen-activated protein kinase kinase 1 (Homo sapiens) (UniProt Q02750); assay: Inhibition of MKK1 (unknown origin) assessed as remaining enzyme activity at 10 uM by radioactive [33P]-ATP filter binding assay
[28] = biological target: Eukaryotic elongation factor 2 kinase (Homo sapiens) (UniProt O00418); assay: Inhibition of EF2K (unknown origin) assessed as remaining enzyme activity at 10 uM by radioactive [33P]-ATP filter binding assay; summary of the method: as §1
[29] = biological target: Mitogen-activated protein kinase 12 (Homo sapiens) (UniProt P53778); assay: Inhibition of p38gamma (unknown origin) assessed as remaining enzyme activity at 10 uM by radioactive [33P]-ATP filter binding assay
Summary of the method: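 Single-concentration screen against a 140-kinase panel. Done by the International Center for Kinase Profiling, University of Dundee, with a radioactive 33P-ATP filter-binding read-out.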

Sequence of Mitogen-activated protein kinase 12 (Homo sapiens) (P53778 whole entry): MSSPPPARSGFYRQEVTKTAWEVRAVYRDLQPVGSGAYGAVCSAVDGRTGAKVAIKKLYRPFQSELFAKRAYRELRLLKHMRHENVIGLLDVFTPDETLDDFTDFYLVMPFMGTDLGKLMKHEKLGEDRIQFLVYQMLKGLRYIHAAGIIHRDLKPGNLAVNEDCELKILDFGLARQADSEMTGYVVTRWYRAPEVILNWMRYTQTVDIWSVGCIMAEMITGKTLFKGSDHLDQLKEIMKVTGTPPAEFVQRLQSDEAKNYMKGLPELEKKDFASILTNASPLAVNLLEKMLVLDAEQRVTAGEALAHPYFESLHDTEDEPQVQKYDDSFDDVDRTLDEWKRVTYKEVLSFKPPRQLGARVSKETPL
Sequence of MAP/microtubule affinity-regulating kinase 3 (Homo sapiens) (P27448 whole entry, looked up): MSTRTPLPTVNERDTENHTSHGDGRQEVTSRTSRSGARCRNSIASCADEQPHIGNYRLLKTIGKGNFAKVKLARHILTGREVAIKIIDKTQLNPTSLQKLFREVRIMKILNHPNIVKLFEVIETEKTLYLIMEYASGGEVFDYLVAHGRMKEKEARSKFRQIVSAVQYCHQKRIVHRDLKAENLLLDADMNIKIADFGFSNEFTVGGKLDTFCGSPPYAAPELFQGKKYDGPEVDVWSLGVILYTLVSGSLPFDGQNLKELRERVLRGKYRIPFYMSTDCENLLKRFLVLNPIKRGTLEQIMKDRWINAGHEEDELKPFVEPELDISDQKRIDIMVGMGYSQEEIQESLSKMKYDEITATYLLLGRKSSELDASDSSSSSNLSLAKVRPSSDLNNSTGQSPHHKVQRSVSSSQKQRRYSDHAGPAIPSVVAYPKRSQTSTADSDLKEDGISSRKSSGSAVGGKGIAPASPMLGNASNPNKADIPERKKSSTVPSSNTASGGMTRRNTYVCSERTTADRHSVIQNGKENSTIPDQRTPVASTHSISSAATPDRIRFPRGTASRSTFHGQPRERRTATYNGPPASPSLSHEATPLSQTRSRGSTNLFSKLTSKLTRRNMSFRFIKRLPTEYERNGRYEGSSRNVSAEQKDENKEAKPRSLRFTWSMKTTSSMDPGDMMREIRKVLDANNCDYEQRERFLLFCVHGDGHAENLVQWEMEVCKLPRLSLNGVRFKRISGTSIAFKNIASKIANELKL
Sequence of Serine/threonine-protein kinase 26 (Homo sapiens) (Q9P289 2-416 limits assumed): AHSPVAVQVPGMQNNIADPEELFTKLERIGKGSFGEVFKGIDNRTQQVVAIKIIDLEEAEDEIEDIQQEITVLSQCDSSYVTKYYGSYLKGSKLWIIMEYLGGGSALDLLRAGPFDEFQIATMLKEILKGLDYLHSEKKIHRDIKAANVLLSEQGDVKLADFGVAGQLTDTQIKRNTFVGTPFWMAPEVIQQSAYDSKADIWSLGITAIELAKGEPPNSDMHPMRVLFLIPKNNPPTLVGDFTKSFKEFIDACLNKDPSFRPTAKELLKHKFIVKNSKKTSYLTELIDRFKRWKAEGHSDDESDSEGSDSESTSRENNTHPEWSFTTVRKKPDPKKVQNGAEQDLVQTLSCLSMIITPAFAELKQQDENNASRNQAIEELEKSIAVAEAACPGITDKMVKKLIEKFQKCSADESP
Sequence of Serine/threonine-protein kinase BRSK1 (Homo sapiens) (Q8TDC3 whole entry): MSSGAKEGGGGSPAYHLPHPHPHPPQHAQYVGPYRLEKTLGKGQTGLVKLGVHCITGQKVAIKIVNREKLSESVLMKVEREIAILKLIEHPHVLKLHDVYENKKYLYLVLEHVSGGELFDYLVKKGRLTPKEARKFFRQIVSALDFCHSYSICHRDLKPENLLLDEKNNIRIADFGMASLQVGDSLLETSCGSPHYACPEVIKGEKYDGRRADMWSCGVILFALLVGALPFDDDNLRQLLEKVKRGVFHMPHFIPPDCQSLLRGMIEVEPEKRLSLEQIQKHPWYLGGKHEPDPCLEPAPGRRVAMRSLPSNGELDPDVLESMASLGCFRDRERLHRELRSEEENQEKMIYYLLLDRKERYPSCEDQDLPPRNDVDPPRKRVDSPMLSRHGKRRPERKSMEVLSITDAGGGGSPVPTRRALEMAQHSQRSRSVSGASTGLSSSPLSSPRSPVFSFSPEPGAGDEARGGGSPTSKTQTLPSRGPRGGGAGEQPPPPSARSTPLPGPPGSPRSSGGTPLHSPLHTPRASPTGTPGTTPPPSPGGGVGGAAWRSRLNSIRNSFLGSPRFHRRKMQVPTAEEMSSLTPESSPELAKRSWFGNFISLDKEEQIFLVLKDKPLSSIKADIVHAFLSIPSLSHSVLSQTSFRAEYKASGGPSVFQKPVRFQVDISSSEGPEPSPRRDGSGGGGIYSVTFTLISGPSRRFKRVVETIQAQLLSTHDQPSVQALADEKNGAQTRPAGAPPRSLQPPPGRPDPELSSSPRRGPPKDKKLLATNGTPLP
Sequence of Serine/threonine-protein kinase PAK 2 (Homo sapiens) (Q13177 whole entry): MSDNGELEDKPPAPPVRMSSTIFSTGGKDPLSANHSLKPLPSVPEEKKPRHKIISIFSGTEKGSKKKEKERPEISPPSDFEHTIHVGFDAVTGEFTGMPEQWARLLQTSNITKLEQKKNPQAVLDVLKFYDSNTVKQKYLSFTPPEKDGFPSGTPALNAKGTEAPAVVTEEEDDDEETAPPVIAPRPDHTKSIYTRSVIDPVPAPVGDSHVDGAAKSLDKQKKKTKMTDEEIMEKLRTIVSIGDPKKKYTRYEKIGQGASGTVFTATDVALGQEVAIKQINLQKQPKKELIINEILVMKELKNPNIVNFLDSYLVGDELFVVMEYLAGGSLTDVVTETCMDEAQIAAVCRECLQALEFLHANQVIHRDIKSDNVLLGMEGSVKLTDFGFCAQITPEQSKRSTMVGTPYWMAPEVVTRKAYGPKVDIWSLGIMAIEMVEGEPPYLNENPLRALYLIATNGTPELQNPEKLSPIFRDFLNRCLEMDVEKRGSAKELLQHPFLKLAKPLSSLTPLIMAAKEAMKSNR
Sequence of Mitogen-activated protein kinase 13 (Homo sapiens) (O15264 whole entry): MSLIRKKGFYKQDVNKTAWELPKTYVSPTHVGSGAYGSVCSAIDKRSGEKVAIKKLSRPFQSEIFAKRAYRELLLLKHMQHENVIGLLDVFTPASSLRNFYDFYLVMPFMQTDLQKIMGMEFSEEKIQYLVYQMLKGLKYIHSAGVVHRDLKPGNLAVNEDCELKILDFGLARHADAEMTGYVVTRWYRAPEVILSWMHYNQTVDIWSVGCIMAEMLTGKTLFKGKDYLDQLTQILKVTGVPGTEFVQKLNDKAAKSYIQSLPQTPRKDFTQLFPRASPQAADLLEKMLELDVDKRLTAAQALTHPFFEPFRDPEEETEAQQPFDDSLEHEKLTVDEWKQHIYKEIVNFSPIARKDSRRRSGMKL
Sequence of Mitogen-activated protein kinase kinase kinase kinase 2 (Homo sapiens) (Q12851 whole entry): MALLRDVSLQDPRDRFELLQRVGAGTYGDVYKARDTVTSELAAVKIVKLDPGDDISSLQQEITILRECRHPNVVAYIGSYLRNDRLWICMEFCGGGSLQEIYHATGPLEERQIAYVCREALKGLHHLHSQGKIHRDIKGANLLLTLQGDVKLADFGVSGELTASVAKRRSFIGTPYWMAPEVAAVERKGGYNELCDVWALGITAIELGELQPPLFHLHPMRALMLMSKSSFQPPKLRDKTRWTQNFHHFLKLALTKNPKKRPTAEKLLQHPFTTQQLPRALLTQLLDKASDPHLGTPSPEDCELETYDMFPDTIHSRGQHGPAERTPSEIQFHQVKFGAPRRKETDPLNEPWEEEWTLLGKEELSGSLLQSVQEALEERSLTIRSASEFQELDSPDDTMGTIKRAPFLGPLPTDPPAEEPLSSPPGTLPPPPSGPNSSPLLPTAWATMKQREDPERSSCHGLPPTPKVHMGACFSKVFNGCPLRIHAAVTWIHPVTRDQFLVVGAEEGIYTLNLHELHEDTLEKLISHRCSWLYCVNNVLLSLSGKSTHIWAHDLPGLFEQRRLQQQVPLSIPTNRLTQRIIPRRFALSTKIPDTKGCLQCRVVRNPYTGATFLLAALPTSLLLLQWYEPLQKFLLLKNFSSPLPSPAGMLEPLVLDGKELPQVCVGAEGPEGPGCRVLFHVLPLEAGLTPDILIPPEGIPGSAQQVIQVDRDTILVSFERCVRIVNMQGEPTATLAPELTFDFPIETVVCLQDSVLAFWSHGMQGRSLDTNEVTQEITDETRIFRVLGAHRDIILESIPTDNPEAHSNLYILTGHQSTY
Sequence of Dual specificity mitogen-activated protein kinase kinase 6 (Homo sapiens) (P52564 whole entry): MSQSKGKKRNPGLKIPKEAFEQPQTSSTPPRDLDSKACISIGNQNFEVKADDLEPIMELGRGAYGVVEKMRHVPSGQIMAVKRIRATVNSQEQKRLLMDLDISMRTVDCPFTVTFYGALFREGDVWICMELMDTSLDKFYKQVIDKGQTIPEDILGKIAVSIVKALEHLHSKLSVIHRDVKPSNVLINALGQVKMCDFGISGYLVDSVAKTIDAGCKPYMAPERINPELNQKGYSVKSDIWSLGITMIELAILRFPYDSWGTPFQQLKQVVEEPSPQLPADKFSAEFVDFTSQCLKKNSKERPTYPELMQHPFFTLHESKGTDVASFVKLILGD
Sequence of Serine/threonine-protein kinase STK11 (Homo sapiens) (Q15831 whole entry): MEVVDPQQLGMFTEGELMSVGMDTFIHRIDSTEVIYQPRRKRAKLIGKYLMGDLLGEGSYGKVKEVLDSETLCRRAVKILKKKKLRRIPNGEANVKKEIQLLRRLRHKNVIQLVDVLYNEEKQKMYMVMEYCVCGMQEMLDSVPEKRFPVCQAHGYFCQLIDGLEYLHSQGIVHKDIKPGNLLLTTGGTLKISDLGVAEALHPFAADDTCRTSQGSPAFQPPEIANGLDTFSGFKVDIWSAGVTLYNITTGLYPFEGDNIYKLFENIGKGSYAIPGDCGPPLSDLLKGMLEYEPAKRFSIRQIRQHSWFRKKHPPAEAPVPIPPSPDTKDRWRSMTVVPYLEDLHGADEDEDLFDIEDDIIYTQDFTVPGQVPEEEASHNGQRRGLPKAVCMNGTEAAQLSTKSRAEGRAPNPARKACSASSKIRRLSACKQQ

- Activity [1]: 115%
- Activity [2]: 103%
- Activity [3]: 136%
- Activity [4]: 100%
- Activity [5]: 87%
- Activity [6]: 85%
- Activity [7]: 95%
- Activity [8]: 96%
- Activity [9]: 89%
- Activity [10]: 109%
- Activity [11]: 115%
- Activity [12]: 104%
- Activity [13]: 113%
- Activity [14]: 101%
- Activity [15]: 97%
- Activity [16]: 109%
- Activity [17]: 70%
- Activity [18]: 113%
- Activity [19]: 108%
- Activity [20]: 103%
- Activity [21]: 99%
- Activity [22]: 112%
- Activity [23]: 110%
- Activity [24]: 108%
- Activity [25]: 127%
- Activity [26]: 84%
- Activity [27]: 95%
- Activity [28]: 97%
- Activity [29]: 107%
SMILES: Cc1ccc(-c2cc(C(=O)Nc3ccnc(Cl)c3)nn2-c2ccc3ccccc3n2)cc1
